The list is not random: actives were taken first. Their share in the collection is about 2%.
PPC-1+TRAIL kill – kills PPC-1 cancer cells in the presence of TRAIL. PPC-1 cells + TRAIL, ATPLite viability luminescence. cell killing (% activity), % at 4 µM or 5 µM. hit rate 0.41% among 220,000. AID 1443;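 active means cell killing above 50% in the first pass at 4 µM, then a duplicate retest at 5 µM averaging 50% or more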;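 further: plate controls were cells with TRAIL plus DMSO for no effect and medium-only wells lacking cells for full effect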
FLuc inhib CS – Photinus pyralis luciferase inhibition counter-screen; P08659; ATPLite firefly luciferase biochemical luminescence, 10 min; inhibition, % at 10 µM; hit rate 1.5% among 200,000; AID 1006;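 active means inhibition above about 50% when tested at 10 µM, limit read from the data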
Target sequence (P08659 whole entry, looked up): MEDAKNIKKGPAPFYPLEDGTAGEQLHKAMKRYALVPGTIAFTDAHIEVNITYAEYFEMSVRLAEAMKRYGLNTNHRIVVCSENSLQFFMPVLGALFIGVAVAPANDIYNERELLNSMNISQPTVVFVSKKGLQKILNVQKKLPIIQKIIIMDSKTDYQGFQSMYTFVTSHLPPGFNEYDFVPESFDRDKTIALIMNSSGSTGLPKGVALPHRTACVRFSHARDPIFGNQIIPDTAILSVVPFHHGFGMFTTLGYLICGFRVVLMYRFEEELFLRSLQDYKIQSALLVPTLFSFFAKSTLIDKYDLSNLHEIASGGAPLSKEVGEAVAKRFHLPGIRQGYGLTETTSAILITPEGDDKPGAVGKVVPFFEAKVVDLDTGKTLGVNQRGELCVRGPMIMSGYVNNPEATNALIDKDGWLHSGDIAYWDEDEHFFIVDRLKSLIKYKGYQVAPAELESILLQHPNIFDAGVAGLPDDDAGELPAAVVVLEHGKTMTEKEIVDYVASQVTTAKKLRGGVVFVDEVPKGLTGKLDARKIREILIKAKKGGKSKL
C8 TRAIL sens – sensitizes caspase-8 expressing cells to TRAIL. NB7+C8 cells + TRAIL, ATPlite viability luminescence. inhibition (viability loss, TRAIL sensitization), % at 10 µM. hit rate 1% among 360,000;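 active means compounds causing at least 50% loss of cell viability in the single-dose screen, relative to plate controls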
HSP90 refold inh – HSP90 refolding inhibition in rabbit reticulocyte lysate; hit rate 0.91% among 290,000; AID 1789; luciferase refolding luminescence, 3 h; inhibition, % at 5.6 µM;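 active means inhibition above the screen-wide mean plus 3 SD, computed separately per campaign, cut at about 16% in these data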;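 further: 0% = DMSO wells and 100% = 60 µM geldanamycin wells; inhibitors lower the luminescence because luciferase stays unfolded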
FLuc act counter – affects firefly luciferase, flagging false hits in luciferase stimulation screens; P08659; ATPlite luciferase biochemical, luminescence, 10 min; 0 = ATP-free wells, 1 = DMSO control; activation factor at 10 µM; 200,000 tested, under 10 active; AID 1027;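 active means luciferase activation factor, scaled between plate controls, of at least 2 with compound at 10 µM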
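System: cell-free luciferase reagent; medium: PBS as buffer for the ATP substrate; doses: test compounds dosed from 2 mM stocks in 100% DMSO; incubation: 10 min, room temperature; measured by: luminescence from luciferase reaction; read-out: luciferase activation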
Starred values were filed as active, the others as inactive; . = not tested or not shown.

SMILES	PPC-1+TRAIL kill	FLuc inhib CS	C8 TRAIL sens	HSP90 refold inh	FLuc act counter
Cc1ccc2nc(-c3ccc(NC(=O)COC(=O)c4ccc(Br)o4)cc3)sc2c1	50	32	75*	0	0.7
CCOC(=O)c1sc(NC(=S)NC(=O)c2ccc(OC)cc2)nc1C	.	.	1	16*	.
O=c1[nH]c(/C=C/c2ccccn2)nc2ccccc12	.	.	30	0	.
Cc1ccn2c(c1)nc(=S)n2C(=O)c1ccccc1	82*	96*	89*	6	0
COc1ccc(-c2c(C#N)c(N)nc3c2c(=O)n(C)c(=O)n3C)cc1	11	-8	-2	6	1.1
Cc1ccc(NC(=O)C2C(=O)N(C)c3ccccc32)cc1 (stereo unspecified)	27	76*	-5	-3	0.2
O=C(N/N=C/c1c[nH]c2ccccc12)c1ccccc1	.	.	2	0	.
Brc1cc2c(cc1CSc1ncccn1)OCO2	.	.	-12	3	.
Cc1cccc(/C(N)=N/OC(=O)c2ccc(Br)o2)c1	-4	67*	1	0	0.3
O=C(N/N=C/c1ccc(Br)s1)c1ccccn1	34	66*	52*	11	0.3
O=C(Nc1cnn(C23CC4CC(CC(C4)C2)C3)c1)c1cnn2c(C(F)(F)F)cc(-c3ccco3)nc12	5	-8	64*	3	1.1
c1cncc(CSc2ccc(-c3ccc4c(c3)OCO4)nn2)c1	2	53*	11	-1	0.5
O=C(O/N=C1/CCSc2ccccc21)c1ccccc1	23	75*	-4	-4	0.3
Cc1cc(=O)[nH]c(N/N=C/c2c(C)nn(-c3ccccc3)c2Cl)n1	20	.	15	0	.
c1ccc(-c2csc(Nc3ccc4c(c3)OCCO4)n2)cc1	37	42	19	13	0.6
CCOC(=O)CN1C(=O)S/C(=C/c2ccc3c(c2)n(C)c(=O)n3C)C1=O	20	-3	-1	2	1
COc1ccc(C(=O)/C=C/c2ccc(O)cc2)cc1	-1	55*	32	-4	0.4
O=C(Nc1ccc2oc(-c3ccccc3)nc2c1)C1CCCO1 (stereo unspecified)	17	50*	31	-2	0.5
Cc1nn(-c2ccccc2)c(Cl)c1/C=N/NC(=O)c1ccn[nH]1	.	.	75*	17*	.
CSC[C@H]1CN(Cc2cccnc2)C(=O)[C@@H]1CC(=O)Nc1ccc(Br)cc1	.	.	-10	.	.
C(=C\c1ccco1)/c1ccc2ccccc2n1	0	.	-10	-1	.
O=[N+]([O-])c1c(Nc2cccc(O)c2)cc(Cl)c2nonc12	.	.	59*	0	.
CCC(C(=O)O/N=C(\N)c1cccc(C)c1)c1ccccc1 (stereo unspecified)	23	5	41	2	1
O=C1CCN(Cl)C(=O)N1Cl	.	.	-4	.	.
CC(C)c1ccc(Nc2ncccc2C(=O)O)cc1	38	67*	21	6	0.3
SMILES	PPC-1+TRAIL kill	FLuc inhib CS	C8 TRAIL sens	HSP90 refold inh	FLuc act counter
Cc1ccc(/C=C2\C(=O)ON=C2c2ccccc2)o1	11	60*	-8	3	0.4
O=C(NC(=S)N1CCN(c2ccc(C(F)(F)F)cc2[N+](=O)[O-])CC1)c1cccs1	16	-9	51*	-3	1.1
CC1(C)Cc2c(sc(NC(=O)c3ccccc3)c2C(=O)O)CO1	19	59*	25	9	0.4
COc1ccc(N2CCN(C3CC(=O)N(Cc4ccc(N5CCCC5=O)cc4)C3=O)CC2)cc1 (stereo unspecified)	4	-6	-7	5	1.1
CCOC(=O)N1CCN(C(=O)CSCC(=O)Nc2nc(-c3ccc(-c4ccccc4)cc3)cs2)CC1	24	4	62*	2	1
COCC(C)NC(=S)Nc1ccccc1[N+](=O)[O-] (stereo unspecified)	15	-4	-9	2	1
N/C(=N\OC(=O)c1ccc(Br)cc1)c1ccncc1	22	68*	-10	3	0.3
CCc1ccc(C(=O)COC(=O)c2cccnc2Cl)cc1	8	91*	-4	-1	0.1
COc1cc(OC)cc(-c2cc3ccc(OC)cc3cn2)c1	.	.	83*	.	.
CCn1cc(C(=O)NCC(OC)OC)c(=O)c2cc(S(=O)(=O)N3CCC(C)CC3)ccc21	.	.	65*	2	.
Cc1sc(NC(=O)/C=C/c2ccc(C(C)C)cc2)c(C#N)c1C	4	0	19	-8	1
CSc1nc(O)c(/C=C2\C=Nc3ccccc32)[nH]1	23	60*	9	-2	0.4
COc1cc(/C=N/Nc2ccccn2)cc(OC)c1O	40	78*	13	-5	0.2
CCN1CCN(c2ccc(S(=O)(=O)N3CCCCC3)cc2NC(=O)c2ccc([N+](=O)[O-])o2)CC1	.	.	55*	.	.
CCOC(=O)c1csc(NC(=O)c2ccc(OC)c(OC)c2)n1	12	-2	-8	5	1
CC(C)=CCC[C@H](C)CC1Cc2[nH]c(=S)[nH]c(=O)c2C(c2ccc(Cl)cc2)O1 (stereo partly specified)	.	.	39	.	.
COc1ccccc1/C=C/C(=O)NC(=S)Nc1ccccn1	.	.	9	4	.
CCCCCc1cc(=O)oc2c(C(CCN(CC)CC)c3cc(OC)c(OC)c(OC)c3)c(OC)cc(OC)c12 (stereo unspecified)	13	.	75*	.	.
NC(=O)c1ccccc1NC(=O)/C=C/C(=O)O	-3	-7	3	-4	1.1
COc1ccc(CN2CCNC(=O)C2CC(=O)N(C)C2CCCCC2)cc1OC (stereo unspecified)	.	.	-12	.	.
CN1C(=O)N(CC(=O)N2CCN(S(=O)(=O)c3ccc4c(c3)CCC4)CC2)C(=O)C12CCCCC2	.	.	1	.	.
CCOc1ccc(-c2nc(-c3cccnc3)no2)cc1	32	71*	58*	2	0.3
O=C(ONC1=NCCCCC1)c1ccc(Cl)cc1	-2	-5	83*	3	1.1
c1cncc(Nc2nc(-c3cccnc3)cs2)c1	7	-1	-3	15	1
CCCOc1ccc(CSc2nnc(CCC)n2N)cc1	2	-2	3	2	1
CC1CCC(CC(=O)O)(C(=O)O)CC1 (stereo unspecified)	.	.	-16	.	.
Cc1ccc(S(=O)(=O)N2CCCC2C(=O)NCc2ccc3c(c2)OCO3)cc1 (stereo unspecified)	13	-6	-9	1	1.1
Cc1cc(C)cc(NC(=O)C2CCN(C(=O)c3cccs3)CC2)c1	.	.	10	2	.
C=CCOc1ccc2c(OC)c3ccoc3nc2c1OC	34	54*	46	3	0.5
Cn1c(/N=C/c2ccc3c(c2)OCO3)nc2ccccc21	2	91*	-4	3	0.1
